Reference: ChEMBL document CHEMBL4400542, “Epidermal Growth Factor Receptor-Targeted Multifunctional Photosensitizers for Bladder Cancer Imaging and Photodynamic Therapy” (J Med Chem, 2019)
Calls of active or inactive are those of the source. The calls are words filed in the database; no cut-off is given here.

Tests used:
[1] = Drug uptake in human UM-UC-3 cells xenografted in SCID mouse at 50 uCi, iv administered at 24 hrs post imaging and measured at 24 to 72 post injection by PET imaging analysis; assay type: ADME, organism-based, UMUC3; conditions: in vivo
Method in brief: (§1)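 SCID mice (3/group) with UMUC3 tumors first given 18F-FDG (50 µCi) and imaged at 110 min. At 24 h later, 124I-labelled agent given i.v. (50, 25 or 15 µCi); microPET at 24, 48, 72 h post-injection, same bed position. Injected dose checked by well gamma counter, within ±5%.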

[2] = Drug uptake in human UM-UC-3 cells xenografted in SCID mouse at 15 uCi, iv measured at 24 to 72 post injection by PET imaging analysis; assay type: ADME, organism-based, UMUC3; conditions: in vivo; method in brief: as §1
UMUC3 [3] = assay: Induction of apoptosis in human UM-UC-3 cells assessed as increase in necrotic cells at 1 uM in presence of light by Annexin V/propidium iodide-stining based flow cytometry; assay type: functional, cell-based
UMUC3 [4] = assay: Induction of apoptosis in human UM-UC-3 cells assessed as increase in apoptotic cells at 1 uM in presence of light by Annexin V/propidium iodide-stining based flow cytometry; assay type: functional, cell-based
T-24 [5] = assay: Induction of apoptosis in human T24 cells assessed as increase in apoptotic cells at 100 nM in presence of light by Annexin V/propidium iodide-stining based flow cytometry; assay type: functional, cell-based
[6] = target: Epidermal growth factor receptor (Homo sapiens) (UniProt P00533); assay: Inhibition of EGFR autophosphorylation at Ty1068 in human UM-UC-3 cells at 1 uM followed by PDT and measured after 24 hrs by Western blot analysis; assay type: cell-based
Sequence of Epidermal growth factor receptor (Homo sapiens) (P00533 whole entry): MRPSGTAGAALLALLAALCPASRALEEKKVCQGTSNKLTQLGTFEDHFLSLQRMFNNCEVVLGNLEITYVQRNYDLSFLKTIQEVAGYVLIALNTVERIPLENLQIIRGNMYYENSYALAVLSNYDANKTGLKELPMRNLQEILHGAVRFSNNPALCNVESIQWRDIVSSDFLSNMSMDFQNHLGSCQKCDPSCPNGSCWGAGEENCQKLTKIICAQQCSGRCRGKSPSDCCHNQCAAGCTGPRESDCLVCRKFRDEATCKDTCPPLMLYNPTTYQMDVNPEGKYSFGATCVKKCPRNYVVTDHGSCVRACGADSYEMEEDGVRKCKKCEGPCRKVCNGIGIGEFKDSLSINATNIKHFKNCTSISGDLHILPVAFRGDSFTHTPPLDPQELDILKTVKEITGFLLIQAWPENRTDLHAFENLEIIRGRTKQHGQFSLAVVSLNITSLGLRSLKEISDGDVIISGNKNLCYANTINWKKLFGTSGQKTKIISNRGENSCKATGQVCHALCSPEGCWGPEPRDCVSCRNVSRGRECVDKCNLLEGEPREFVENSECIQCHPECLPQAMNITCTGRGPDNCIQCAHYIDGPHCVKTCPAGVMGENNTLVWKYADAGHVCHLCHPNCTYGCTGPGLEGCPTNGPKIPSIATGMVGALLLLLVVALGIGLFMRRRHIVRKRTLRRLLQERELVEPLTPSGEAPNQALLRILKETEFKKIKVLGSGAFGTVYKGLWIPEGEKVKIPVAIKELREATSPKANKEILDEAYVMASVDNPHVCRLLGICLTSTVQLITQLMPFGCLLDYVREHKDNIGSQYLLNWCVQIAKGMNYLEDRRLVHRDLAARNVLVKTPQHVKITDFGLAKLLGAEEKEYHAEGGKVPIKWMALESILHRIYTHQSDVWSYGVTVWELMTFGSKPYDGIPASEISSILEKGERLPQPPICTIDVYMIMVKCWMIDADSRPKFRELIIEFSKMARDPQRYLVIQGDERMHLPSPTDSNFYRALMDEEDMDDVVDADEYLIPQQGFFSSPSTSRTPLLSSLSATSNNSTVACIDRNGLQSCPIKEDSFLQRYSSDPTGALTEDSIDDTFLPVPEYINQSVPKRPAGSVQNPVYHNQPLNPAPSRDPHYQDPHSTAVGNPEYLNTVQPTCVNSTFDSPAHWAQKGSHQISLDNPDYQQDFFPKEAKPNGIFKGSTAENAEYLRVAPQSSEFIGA

[7] = target: Epidermal growth factor receptor (Homo sapiens) (UniProt P00533); assay: Inhibition of EGFR autophosphorylation at Ty1068 in human T24 cells at 1 uM followed by PDT and measured after 24 hrs by Western blot analysis; assay type: cell-based
[8] = target: Epidermal growth factor receptor (Homo sapiens) (UniProt P00533); assay: Inhibition of EGFR autophosphorylation at Ty1068 in human UM-UC-3 cells at 100 nM followed by PDT and measured after 24 hrs by Western blot analysis; assay type: cell-based
T-24 [9] = assay: Induction of apoptosis in human T24 cells assessed as increase in apoptotic cells at 1 uM in presence of light by Annexin V/propidium iodide-stining based flow cytometry; assay type: functional, cell-based
T-24 [10] = assay: Induction of apoptosis in human T24 cells assessed as increase in necrotic cells at 1 uM in presence of light by Annexin V/propidium iodide-stining based flow cytometry; assay type: functional, cell-based
UMUC3 [11] = assay: Induction of apoptosis in human UM-UC-3 cells assessed as increase in apoptotic cells at 100 nM in presence of light by Annexin V/propidium iodide-stining based flow cytometry; assay type: functional, cell-based
UMUC3 [12] = assay: Induction of apoptosis in human UM-UC-3 cells assessed as increase in necrotic cells at 100 nM in presence of light by Annexin V/propidium iodide-stining based flow cytometry; assay type: functional, cell-based
UMUC3 [13] = assay: Anti-tumor activity against human UM-UC-3 cells xenografted in SCID mouse at 0.47 umol/kg, iv in presence of 135 J/cm2 light irradiation at 24 hrs post injection and measured every day till day 60; assay type: functional, organism-based
Method in brief: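 UMUC-3 cells implanted in right flank of SCID mice; at 4–5 mm tumors, PS given i.v. at 0.47 µmol/kg. Tumors exposed to 665 nm light, 135 J/cm2 at 75 mW/cm2, 24 h post-injection. Tumor regrowth monitored daily; mice euthanized at >400 mm3; tumor-free status scored at day 60.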

UMUC3 [14] = assay: Anti-tumor activity against human UM-UC-3 cells xenografted in SCID mouse assessed as tumor necrosis at 0.47 umol/kg, iv in presence of 135 J/cm2 light irradiation at 24 hrs post injection and measured at 72 hrs post light exposure; assay type: functional, organism-based
[15] = Induction of singlet oxygen generation in deaerated toluene at 670 nm assessed as rate of singlet decay by femtosecond transient absorption spectroscopy; assay type: functional
[16] = Induction of singlet oxygen generation in deaerated toluene at 670 nm assessed as singlet decay life time by femtosecond transient absorption spectroscopy; assay type: functional
[17] = Induction of singlet oxygen generation in Ar-saturated toluene solution at 670 nm assessed as decay rate constant of triplet excited state by femtosecond transient absorption spectroscopy; assay type: functional
[18] = Induction of singlet oxygen generation in oxygen-saturated toluene solution at 670 nm assessed as decay rate constant of triplet excited state by femtosecond transient absorption spectroscopy; assay type: functional
[19] = Induction of singlet oxygen generation assessed as energy transfer from the triplet chlorins to oxygen by femtosecond transient absorption spectroscopy; assay type: functional

SMILES	Drug uptake [1]	Drug uptake [2]	Activity (UMUC3 [3])	Activity (UMUC3 [4])	Activity (T-24 [5])	inhibition [6]	inhibition [7]	inhibition [8]	Activity (T-24 [9])	Activity (T-24 [10])	Activity (UMUC3 [11])	Activity (UMUC3 [12])	Activity (UMUC3 [13])	Activity (UMUC3 [14])	K [15]	Time [16]	K [17]	K [18]	K [19]
CCC1=C(C)c2cc3[nH]c(cc4nc(c5c6[nH]c(cc1n2)c(C)c6C(=O)C5)[C@@H](CCC(=O)NCc1cccc(C#Cc2cccc(Nc5ncnc6cc(OCCOC)c(OCCOC)cc56)c2)c1)[C@@H]4C)c(C)c3C(C)OCc1cccc([124I])c1 (some centres undefined)	Active	Active	–	–	–	–	–	–	–	–	–	–	–	–	–	–	–	–	–
CCC1=C(C)c2cc3[nH]c(cc4nc(c5c6[nH]c(cc1n2)c(C)c6C(=O)C5)[C@@H](CCC(=O)NCc1cccc(C#Cc2cccc(Nc5ncnc6cc(OCCOC)c(OCCOC)cc56)c2)c1)[C@@H]4C)c(C)c3C(C)OCc1cccc(I)c1 (some centres undefined)	–	–	Active	Active	inactive	Active	Active	Active	Active	Active	Active	Active	Active	Active	7.5 ×10⁹ /s	133 pS	9.8 ×10⁴ /s	2.07 ×10⁵ /s	1.03 ×10¹⁰ /M/s
